# Compounds with a hit are over-represented: about 3.5% of the library has one in this group of screens.
# PGC1a acetyl inh: modulators of PGC1a acetylation | U2OS PGC1a acetylation, AlphaScreen anti-acetyl-lysine; with virally co-expressed GCN5 acetyltransferase | inhibition, % at 15.6 µM | hit rate 0.17% among 350,000 | AID 651687;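 active = every replicate shows inhibition of at least 40%; inconclusive = mean inhibition at least 40% but some replicate below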;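 note: 0% = neutral control wells and 100% = positive control wells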
# DENV2 CPE rescue: DENV2-induced cell death inhibition; DENV2-infected cells, cytopathic effect rescue, plate reader; CPE inhibition, % at 9.99 µM; hit rate 1.7% among 350,000; AID 651640; in the data active = CPE inhibition above about 20%, passing the limit was not always enough; inconclusive = no clear call, values can overlap the other calls; tested in BHK-21 cells;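 note: 0% = median of neutral control wells and 100% = median of positive control wells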
# FN deposition inh: fibronectin deposition inhibition | AH1F fibroblasts, Alexa488-fibronectin deposition fluorescence, overnight | inhibition, % at 12.6 µM | hit rate 0.086% among 350,000;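 active = mean inhibition across replicates of 30% or more, regardless of how many single replicates reach that level; inconclusive = mean under 30% yet at least half of replicates reach 30%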;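 note: positive control wells lacked labelled fibronectin entirely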
#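 Measured by – fluorescence 485/525 nm · System – AH1F fibroblast monolayer, labelled fibronectin deposition · Amount – 10000 cells per well · Buffer or medium – serum-reduced DMEM (2% serum) · Doses – single dose, pinned · Also added – fluorescent fibronectin at 24 nM final · Schedule – 1 h cell attachment, overnight exposure to compound and label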
# Env fusion inh: HIV envelope-mediated fusion inhibition | hit rate 1.1% among 360,000 | AID 651610 | inhibition, % at 12.3 µM | HeLa-JRFL Env/CEM21 cell fusion, luciferase;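 active = mean replicate inhibition score of at least 50 and every replicate individually at or above 50; inconclusive = only one of the two criteria met; inactive = mean below 50 and not all replicates reaching 50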;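 note: 0% = plate neutral controls and 100% = maraviroc near 300 nM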
# rRNA inh HTS: inhibits bacterial ribosomal RNA function over humanized ribosomes. hit rate 1.6% among 350,000. E. coli WT GFP vs humanized-ribosome RFP mutants, fluorescence, 24 h; stronger effect = lower value; DMSO median 0, no signal -100. AID 720706. GFP signal change (wild-type ribosome), % (test concentration not listed);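 active = significant combined selectivity score with lowered wild-type GFP, culture density cut under 30%, mutant RFP and density less affected; inactive = any of these conditions unmet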
# PglD DTNB: inhibitors of Campylobacter jejuni PglD acetyltransferase; purified PglD enzyme, DTNB colorimetric CoA detection; inhibition, % at 12.5 µM; hit rate 0.098% among 360,000; AID 602405; in the data active = inhibition above about 16%, passing the limit was not always enough; inconclusive = no clear call, values can overlap the other calls
# * hit, by the source's call; ? = inconclusive; . = no result given; [ ] = remark or other dose.
SMILES,PGC1a acetyl inh,DENV2 CPE rescue,FN deposition inh,Env fusion inh,rRNA inh HTS,PglD DTNB
CCN(CC)c1ccc(/C=N/NC(=O)c2nnn(-c3nonc3N)c2C(C)C)c(O)c1,.,-4,8,62*,-6,-1
C=CCn1cnnc1SCC(=O)N(C1CCCCC1)C1CCS(=O)(=O)C1 (stereo not drawn),12,-4,-2,5,5,.
COCCNC(=O)C[C@H]1CC[C@H]2[C@@H](COC[C@@H](O)CN2C(=O)c2cc(Cl)cc(Cl)c2)O1,-9,-1,-13,-6[16.7 µM],3,7
COc1cccc(-c2cnc3c(c2)C(=O)N([C@H](C)CO)C[C@H](C)[C@@H](CN(C)C(C)=O)O3)c1,-8,32*,0,-10[16.7 µM],0,-1
COc1ccccc1NC(=O)N[C@H]1CC[C@H](CC(=O)N[C@H](C)c2ccccc2)O[C@@H]1CO,4,0,0,-24[16.7 µM],-2,-2
CC(C)Cn1c(N)c(C(=O)COC(=O)Cc2cccs2)c(=O)n(C)c1=O,-1,-6,1,-11,.,4
C[C@H](CO)N1C[C@H](C)[C@H](CN(C)Cc2ccc(Cl)c(Cl)c2)Oc2ccc(NC(=O)Nc3ccccc3)cc2CC1=O,0,-8,.,28[16.7 µM],4,3
CCc1ccc(NC(=O)COC(=O)CCCC2=NS(=O)(=O)c3ccccc3N2)cc1,-6,10,-10,12,-17*,7
O=C(CCCc1ccccc1)Nc1cccc(C(=O)O)c1,-4,-2,33*,47,10,.
C[C@@H]1CN([C@@H](C)CO)C(=O)c2cc(NC(=O)Nc3ccc(C(F)(F)F)cc3)ccc2O[C@@H]1CN(C)C(=O)NC1CCCCC1,1,101*,.,.,-4,2
COC(=O)[C@]12CCCCC=C1N(CCC1=CCCCC1)C(=O)[C@H](CC(=O)NCc1cccc(C(F)(F)F)c1)C2,.,51*,1,8,17,.
O=C(Nc1cc(F)ccc1F)N1CCCCN2[C@@H](CO)[C@H](c3ccc(-c4cccnc4)cc3)[C@@H]2C1,-13,.,.,.,-24*,7
COc1ccc(NC(=O)Nc2ccc3c(c2)C(=O)N([C@@H](C)CO)C[C@@H](C)[C@H](CN(C)C(=O)Cc2ccccc2)OCCCC[C@H](C)O3)cc1,5,-14,.,7[16.7 µM],0,2
COc1ccc(-c2cccc(-c3nc(C(=O)O)cc4c3[C@@H](CCO)N([S@](=O)C(C)(C)C)C4)c2)cc1,-9,-9,-4,.,4,.
O=C(Nc1ccc(F)cc1)Nc1ccc2c(c1)[C@@H]1C[C@H](CC(=O)N3CCOCC3)O[C@@H](CO)[C@@H]1O2,-6,-3,-12,0[16.7 µM],1,1
C[C@@H]1CN([C@@H](C)CO)C(=O)Cc2cc(NC(=O)Nc3cccc4ccccc34)ccc2O[C@H]1CN(C)C(=O)NC1CCCCC1,-4,25*,.,-11[16.7 µM],-8,3
O=C(C[C@@H]1C/C=C\C[C@@H](Cc2ccc(F)cc2)C(=O)OC[C@H]2CCCN2C1=O)N[C@H](CO)Cc1ccccc1,-4,6,3,2,-18*,-5
COc1ccc(NC(=O)Nc2ccc3c(c2)C(=O)N([C@H](C)CO)C[C@H](C)[C@@H](CN(C)C(=O)Cc2ccccc2)OCCCC[C@@H](C)O3)cc1,5,68*,.,2[16.7 µM],1,-2
C[C@H](CO)N1C[C@H](C)[C@@H](CN(C)Cc2ccncc2)Oc2ccc(NC(=O)c3ccncc3)cc2C1=O,7,-7,.,14[16.7 µM],3,0
CCOC(=O)C1=C[C@@H](C(C)(C)C)N(S(=O)(=O)c2ccc(OC)cc2)[C@H]1c1ccccc1,-7,?,0,63*,7,5
CO[C@@H]1CN(C)C(=O)c2ccc(NS(=O)(=O)c3c(C)noc3C)cc2OC[C@H](C)NC[C@H]1C,0,-2,0,3[16.7 µM],3,-2
CCc1nnc(NC(=O)c2ccc(F)c(S(=O)(=O)N3CCCCC3)c2)s1,.,69*,6,-25,-3,1
C[C@@H]1CN([C@@H](C)CO)C(=O)c2cc(NS(=O)(=O)c3ccc(Cl)cc3)ccc2O[C@@H](C)CCCCO[C@H]1CN(C)S(=O)(=O)c1ccccc1,-15,-4,-3,-33[16.7 µM],-1,-1
Cc1noc(C)c1NC(=O)Nc1ccc2c(c1)C(=O)N([C@H](C)CO)C[C@@H](C)[C@H](CN(C)Cc1ccc(C(=O)O)cc1)O2,9,10,.,.,5,-2
COc1ccc(NC(=O)N(C)C[C@@H]2OCc3cn(nn3)CCCC(=O)N([C@@H](C)CO)C[C@@H]2C)cc1,-7,.,-6,.,2,.
SMILES,PGC1a acetyl inh,DENV2 CPE rescue,FN deposition inh,Env fusion inh,rRNA inh HTS,PglD DTNB
Cc1ccc(S(=O)(=O)N(C)C[C@H]2Oc3ccc(NS(=O)(=O)c4ccc(Cl)cc4)cc3C(=O)N([C@@H](C)CO)C[C@@H]2C)cc1,-11,-3,.,11[16.7 µM],-1,.
C[C@@H]1CN([C@H](C)CO)C(=O)c2cccc(NC(=O)CCCCCC(=O)Nc3ccccc3N)c2O[C@@H]1CN(C)C(=O)Nc1ccc(C(F)(F)F)cc1,-3,-2,.,.,-5,.
COc1ccc(NC(=O)c2cc(C3CCCCN3C(=O)c3cc(F)ccc3C)on2)c(C)c1 (stereo not drawn),17,3,14,41,-7,2
C[C@@H](NC(=O)[C@H]1[C@H](CO)[C@H]2Cn3c(cccc3=O)[C@H]2N1CC1CCCCC1)c1ccccc1,7,24*,.,.,-3,.
CC(=O)Nc1ccc(S(=O)(=O)N(Cc2cccnc2)Cc2cc3ccccc3[nH]c2=O)cc1,.,17,6,15,-6,1
CC(C)C1CC(CCNCc2ccc3c(c2)OCO3)(c2ccccc2)CCO1 (stereo not drawn),-14,9,0,-9,-24*,.
COc1ccc(-c2cnc3c(c2)C(=O)N([C@H](C)CO)C[C@H](C)[C@H](CN(C)S(=O)(=O)c2cn(C)cn2)O3)cc1,.,9,.,-3[16.7 µM],5,1
CC(C)c1ccc2c(c1)[C@H]1OCC[C@H]1[C@@H](c1cccs1)N2,.,.,8,59*,.,.
O=C(c1ccc(Cl)c(Cl)c1)N1CCC(=O)N(C(COCc2ccccc2)Cc2ccccc2)CC1 (stereo not drawn),13,?,0,86*,-8,1
COc1cc2cc(CCO)oc(=O)c2cc1OC,-3,89*,4,65*,-9,2
O=C(CN1CCN(S(=O)(=O)c2ccccc2F)CC1)NC1CCCC1,10,22*,1,13,4,.
O=C(/C=C/c1ccc(F)cc1)NC(=S)N1CCN(Cc2ccccc2)CC1,.,1,-4,8,-34*,-6
CC(C)c1nc2sc3c(NCc4ccccc4)ncnc3c2c2c1COC(C)(C)C2,1,.,.,.,.,.
COc1ccc(CN(C)C[C@@H]2Oc3ccc(NC(=O)Nc4ccc(C(F)(F)F)cc4)cc3C(=O)N([C@H](C)CO)C[C@@H]2C)cc1,-9,29*,2,7[16.7 µM],-33,-6
O=C(NNc1nc2cc3c(cc2s1)OCCO3)c1ccccc1,.,?,-10,-13,-27*,.
OC(c1cccc(OCc2ccccc2)c1)c1nnc(-c2ccccc2)o1 (stereo not drawn),5,.,-11,73*,.,-1

# High-throughput results: PubChem, Broad Institute
